Converted amounts (≈) assume the structure as drawn.
How the values were obtained:
Hepatovirus A [1] = assay: Antiviral activity against Hepatitis A virus infected in rhesus monkey FRhK4 cells assessed as inhibition in viral adsorption using cells pre-incubated with compound for 24 hrs before viral infection for 1 hr by MTT assay; format: functional, organism-based; details: FRhK-4
Procedure, shortened: (§1)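 FRhK-4 monolayers in 24-well plates were exposed to non-toxic compound concentrations for 24 h at 37 °C in 5% CO2. Compound was then removed and HAV added for 1 h, after which the inoculum was replaced with medium for 72 h. MTT OD540 was read in triplicate alongside virus-infected and cell-only controls to give IC50. TI = CC50/IC50.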

Hepatovirus A [2] = assay: Antiviral activity against Hepatitis A virus infected in rhesus monkey FRhK4 cells assessed as reduction in virus-induced cytopathic effect incubated for 72 hrs by MTT assay; format: functional, organism-based; details: FRhK-4, 72 h
Procedure, shortened: (§2)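 Virucidal format: HAV (10^6 […] TCID50/0.1 ml) was mixed with an equal volume of non-toxic compound concentrations for 1 h at 37 °C. The mixture was added to FRhK-4 monolayers for 1 h, then replaced with medium for 72 h. MTT OD540 was read in triplicate with virus and cell controls to give IC50. TI = CC50/IC50.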

[3] = Therapeutic index, ratio of CC50 of rhesus monkey FRhK cells to IC50 of antiviral activity against Hepatitis A virus infected in rhesus monkey FRhK4 cells assessed as inhibition in viral adsorption using cells pre-incubated with compound for 24 hrs before viral infection for 1 hr by MTT assay; format: toxicity, cell-based; details: read-out: Ratio CC50/IC50; procedure, shortened: as §1
[4] = Therapeutic index, ratio of CC50 of rhesus monkey FRhK cells to IC50 for antiviral activity against Hepatitis A virus infected in rhesus monkey FRhK4 cells assessed as inhibition in viral replication using cells pre-infected with virus before compound exposure for 72 hrs by MTT assay; format: toxicity, cell-based; details: read-out: Ratio CC50/IC50
Procedure, shortened: (§3)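 FRhK-4 monolayers were infected with HAV for 1 h. Unbound virus was removed and replaced with medium containing non-toxic compound concentrations, then incubated 72 h at 37 °C in 5% CO2. MTT OD540 was read in triplicate alongside virus-infected and cell-only controls to give IC50. TI = CC50/IC50.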

[5] = Cytotoxicity against rhesus monkey FRhK4 cells assessed as reduction in cell viability incubated for 48 hrs by MTT assay; format: cell-based, Macaca mulatta
Procedure, shortened: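 FRhK-4 cells (DMEM, 10% FBS) were seeded at 5 X 10^3 cells/well and grown 24 h. They were exposed to compound at 7.8–1000 µg/mL for 48 h at 37 °C in 5% CO2. MTT (5 mg/mL) was added for 4 h, then DMSO for 30 min, and OD540 read. CC50 was derived from the mean of three ODs versus untreated cells.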

Hepatovirus A [6] = assay: Antiviral activity against Hepatitis A virus infected in rhesus monkey FRhK4 cells assessed as inhibition in viral replication using cells pre-infected with virus before compound exposure for 72 hrs by MTT assay; format: functional, organism-based; details: FRhK-4, 72 h; procedure, shortened: as §3
[7] = Therapeutic index, ratio of CC50 of rhesus monkey FRhK cells to IC50 of antiviral activity against Hepatitis A virus infected in rhesus monkey FRhK4 cells; format: toxicity, cell-based; details: read-out: Ratio CC50/IC50; procedure, shortened: as §2
[8] = Inhibition of HAV 3C expressed in Escherichia coli BL21(DE3) pLysS using Dabcyl-GLRTQSND (edans) G as substrate preincubated for 3 mins before enzyme addition by fluorescence method based Cheng and Prusoff equation analysis; design: species or system Hepatovirus A
[9] = Inhibition of HAV 3C expressed in Escherichia coli BL21(DE3) pLysS using Dabcyl-GLRTQSND (edans) G as substrate preincubated for 3 mins before enzyme addition by fluorescence method; design: species or system Hepatovirus A
[10] = Inhibition of HRV 3C using chromogenic peptide substrate pre-incubated for 15 mins before substrate addition and measured after 1 to 2 hrs by colorimetric method
Procedure, shortened: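 HRV 3C protease was assayed with a commercial screening kit, with reagents equilibrated to room temperature. Enzyme was incubated with compound for 15 min at room temperature, with enzyme and solvent controls. Substrate was then added and absorbance at 405 nm read in kinetic mode for 1–2 h at 37 °C.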

[11] = Binding affinity to Hepatitis A virus Protease 3C; design: species or system Hepatovirus A

Row | IC50 [9] | IC50 [10] | Compound | IC50 (Hepatovirus A [1]) | IC50 (Hepatovirus A [2]) | selectivity ratio at 1 h [3] | selectivity ratio at 72 h [4] | CC50 at 48 h [5] | IC50 (Hepatovirus A [6]) | selectivity ratio [7] | Ki [8] | pKd [11]
1 | – | – | O=C(COc1ccc2c(-c3ccccc3)cc(=O)oc2c1)N/N=C1/C(=O)Nc2ccc(Cl)cc21 | 1100 µg/mL (≈ 2320 µM) | 784 µg/mL (≈ 1660 µM) | 0.5 | 0.1 | 549 µg/mL (≈ 1160 µM) | 5490 µg/mL (≈ 11600 µM) | 0.7 | – | –
2 | – | – | CCn1c(COc2ccc3c(-c4ccccc4)cc(=O)oc3c2)nnc1SCCN1CCOCC1 | 1180 µg/mL (≈ 2390 µM) | 47 µg/mL (≈ 95.4 µM) | 0.8 | 70 | 942 µg/mL (≈ 1910 µM) | 13.4 µg/mL (≈ 27.2 µM) | 20 | – | –
3 | – | – | Cn1c(COc2ccc3c(-c4ccccc4)cc(=O)oc3c2)n[nH]c1=S | 1300 µg/mL (≈ 3550 µM) | 11.3 µg/mL (≈ 30.9 µM) | 0.5 | 48 | 648 µg/mL (≈ 1770 µM) | 13.5 µg/mL (≈ 36.9 µM) | 57 | – | –
4 | – | – | CCNc1nnc(COc2ccc3c(-c4ccccc4)cc(=O)oc3c2)s1 | 18.4 µg/mL (≈ 48.5 µM) | 64.5 µg/mL (≈ 170 µM) | 7 | 5 | 129 µg/mL (≈ 340 µM) | 25.8 µg/mL (≈ 68 µM) | 2 | – | –
5 | 5.94 µM | 4.13 µM | C/C(=N\NC(=O)COc1ccc2c(-c3ccccc3)cc(=O)oc2c1)c1ccc(Cl)cc1 | 44.4 µg/mL (≈ 99.4 µM) | 30.5 µg/mL (≈ 68.2 µM) | 22 | 91 | 978 µg/mL (≈ 2190 µM) | 10.7 µg/mL (≈ 23.9 µM) | 32 | 0.104 µM | 5.51
6 | – | – | Nn1c(S)nnc1COc1ccc2c(-c3ccccc3)cc(=O)oc2c1 | 3240 µg/mL (≈ 8840 µM) | 216 µg/mL (≈ 590 µM) | 0.2 | 9 | 648 µg/mL (≈ 1770 µM) | 72 µg/mL (≈ 197 µM) | 3 | – | –
7 | – | – | Nc1nc2c(ncn2COCCO)c(=O)[nH]1 [ACYCLOVIR] | 33.5 µg/mL (≈ 149 µM) | 35.6 µg/mL (≈ 158 µM) | 85 | 93 | > 1000 µg/mL | 30.6 µg/mL (≈ 136 µM) | 80 | – | –
8 | – | – | Cc1cc(C)n(C(=O)COc2ccc3c(-c4ccccc4)cc(=O)oc3c2)n1 | 83.6 µg/mL (≈ 223 µM) | 37.6 µg/mL (≈ 100 µM) | 9 | 17 | 753 µg/mL (≈ 2010 µM) | 44.3 µg/mL (≈ 118 µM) | 20 | – | –
9 | – | – | CN(C)CCSc1nnc(COc2ccc3c(-c4ccccc4)cc(=O)oc3c2)o1 | 112 µg/mL (≈ 264 µM) | 44.8 µg/mL (≈ 106 µM) | 8 | 25 | 897 µg/mL (≈ 2120 µM) | 35.8 µg/mL (≈ 84.5 µM) | 20 | – | –
10 | – | – | O=c1cc(-c2ccccc2)c2ccc(OCc3n[nH]c(=S)o3)cc2o1 | 184 µg/mL (≈ 521 µM) | 4.7 µg/mL (≈ 13.3 µM) | 2 | 50 | 367 µg/mL (≈ 1040 µM) | 7.34 µg/mL (≈ 20.8 µM) | 78 | – | –
11 | – | – | NNC(=O)COc1ccc2c(-c3ccccc3)cc(=O)oc2c1 | 112 µg/mL (≈ 361 µM) | 3920 µg/mL (≈ 12600 µM) | 7 | 0.7 | 785 µg/mL (≈ 2530 µM) | 1120 µg/mL (≈ 3610 µM) | 0.2 | – | –
12 | – | – | CCn1c(COc2ccc3c(-c4ccccc4)cc(=O)oc3c2)n[nH]c1=S | 49.7 µg/mL (≈ 131 µM) | 12.9 µg/mL (≈ 34 µM) | 12 | 7 | 597 µg/mL (≈ 1570 µM) | 82.7 µg/mL (≈ 218 µM) | 46 | – | –
13 | 7.19 µM | 6.3 µM | C/C(=N\NC(=O)COc1ccc2c(-c3ccccc3)cc(=O)oc2c1)c1ccc(Br)cc1 | 8.5 µg/mL (≈ 17.3 µM) | 1880 µg/mL (≈ 3830 µM) | 88 | 12 | 752 µg/mL (≈ 1530 µM) | 62.6 µg/mL (≈ 127 µM) | 0.4 | 0.217 µM | 5.53
14 | – | – | O=C(COc1ccc2c(-c3ccccc3)cc(=O)oc2c1)N/N=C1/C(=O)Nc2ccccc21 | 242 µg/mL (≈ 550 µM) | 80.5 µg/mL (≈ 183 µM) | 2 | 4 | 483 µg/mL (≈ 1100 µM) | 121 µg/mL (≈ 275 µM) | 6 | – | –
15 | – | – | O=c1cc(-c2ccccc2)c2ccc(OCc3nnc(SCCN4CCOCC4)o3)cc2o1 | 9.9 µg/mL (≈ 21.3 µM) | 9.9 µg/mL (≈ 21.3 µM) | 25 | 0.4 | 249 µg/mL (≈ 535 µM) | 622 µg/mL (≈ 1340 µM) | 25 | – | –
16 | – | – | O=C(COc1ccc2c(-c3ccccc3)cc(=O)oc2c1)N/N=C1/C(=O)Nc2ccc(Br)cc21 | 21.6 µg/mL (≈ 41.7 µM) | 13 µg/mL (≈ 25.1 µM) | 44 | 52 | 951 µg/mL (≈ 1830 µM) | 18.3 µg/mL (≈ 35.3 µM) | 73 | – | –
17 | – | – | O=c1cc(-c2ccccc2)c2ccc(O)cc2o1 | 1130 µg/mL (≈ 4760 µM) | 4.8 µg/mL (≈ 20.1 µM) | 0.3 | 8 | 340 µg/mL (≈ 1430 µM) | 42.5 µg/mL (≈ 178 µM) | 70.8 | – | –
18 | – | – | C/C(=N\NC(=O)COc1ccc2c(-c3ccccc3)cc(=O)oc2c1)c1ccccc1 | 219 µg/mL (≈ 531 µM) | 110 µg/mL (≈ 265 µM) | 2 | 0.6 | 438 µg/mL (≈ 1060 µM) | 730 µg/mL (≈ 1770 µM) | 4 | – | –
19 | – | – | O=C(COc1ccc2c(-c3ccccc3)cc(=O)oc2c1)NN1C(=O)c2ccccc2C1=O | 13 µg/mL (≈ 29.5 µM) | 106 µg/mL (≈ 240 µM) | 72 | 0.7 | 951 µg/mL (≈ 2160 µM) | 1360 µg/mL (≈ 3080 µM) | 9 | – | –
20 | 17.8 µM | 16.1 µM | CCNC(=S)NNC(=O)COc1ccc2c(-c3ccccc3)cc(=O)oc2c1 | 32.2 µg/mL (≈ 81.1 µM) | 3.1 µg/mL (≈ 7.8 µM) | 8 | 3 | 258 µg/mL (≈ 649 µM) | 86 µg/mL (≈ 216 µM) | 83 | 1.9 µM | 6.78
21 | – | – | CCOC(=O)COc1ccc2c(-c3ccccc3)cc(=O)oc2c1 | 180 µg/mL (≈ 555 µM) | 1290 µg/mL (≈ 3960 µM) | 5 | 35 | 900 µg/mL (≈ 2770 µM) | 25.7 µg/mL (≈ 79.2 µM) | 0.7 | – | –
22 | – | – | CNC(=S)NNC(=O)COc1ccc2c(-c3ccccc3)cc(=O)oc2c1 | 11.9 µg/mL (≈ 31 µM) | 238 µg/mL (≈ 620 µM) | 80 | 15 | 951 µg/mL (≈ 2480 µM) | 63.4 µg/mL (≈ 165 µM) | 4 | – | –
23 | – | – | CCN(CC)CCSc1nnc(COc2ccc3c(-c4ccccc4)cc(=O)oc3c2)o1 | 3.18 µg/mL (≈ 7.04 µM) | 81.6 µg/mL (≈ 181 µM) | 77 | 32 | 245 µg/mL (≈ 543 µM) | 7.65 µg/mL (≈ 16.9 µM) | 3 | – | –
24 | – | – | CNc1nnc(COc2ccc3c(-c4ccccc4)cc(=O)oc3c2)s1 | 544 µg/mL (≈ 1490 µM) | 2180 µg/mL (≈ 5950 µM) | 0.8 | 3 | 435 µg/mL (≈ 1190 µM) | 145 µg/mL (≈ 397 µM) | 0.2 | – | –
